The target in series [1] is Human immunodeficiency virus type 1 reverse transcriptase (Human immunodeficiency virus 1, UniProt Q72547). Put plainly: Antiviral activity against HIV1 Reverse transcriptase activity. The gist of the method:
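C8166-CCR5 human CD4+ T cells (3 × 10^4) in RPMI 1640 with 10% FBS were mixed with compound and infected with HIV-1 NL43 inoculum normalized to 1 × 10^5 cpm RT activity, then held at 37 °C. Four days after infection, supernatant RT activity was read with poly(A) template, oligo(dT) primer and [32P]TTP. Run in duplicate or triplicate. EC50 reported.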

The subject of series [2] is Human immunodeficiency virus 1. Kind of series: Antiviral activity against HIV1 NL4-3 infected human C8166-CCR5 cells assessed as decrease in virus-induced cytopathicity after 72 hrs by cell associated dehydrogenase activity assay. It counts as functional, organism-based. The settings on record: Human immunodeficiency virus 1, NL4-3, C8166-CCR5, 72 h. (In general: Cytopathic effects are the visible damage that an infection or toxin causes in cultured cells.)

Series [3] is described as follows: Cytotoxicity against […] human C8166-CCR5 cells assessed as decrease in cell viability by cell associated dehydrogenase activity assay. It counts as cell-based. Put shortly: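 C8166-CCR5 human CD4+ T cells, grown in RPMI 1640 with 10% FBS and antibiotics, seeded at 3 × 10^4 cells per well with compound across a concentration series. Incubated at 37 °C for 72 h. Viability read by cell-associated dehydrogenase activity (CCK-8). Run in duplicate or triplicate. CC50 is the 50% cytostatic concentration.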

Series [4] in a line: Selectivity index, ratio of CC50 for human C8166-CCR5 cells to EC50 for HIV1 NL4-3. It counts as toxicity, cell-based. As to conditions: read-out: Ratio CC50/EC50. Put shortly: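 SI = CC50/EC50. CC50 is from the 72 h CCK-8 viability assay in uninfected C8166-CCR5 cells. EC50 is from supernatant RT activity four days after HIV-1 NL43 infection of the same cells.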
Series [5] is described as follows: Selectivity index, ratio of CD50 for human MT4 cells to ID50 for HIV1. As to conditions: read-out: Selectivity Index. It counts as toxicity, cell-based.
The target of another series is Protease (Human immunodeficiency virus 1, UniProt Q9YQ12). Kind of series: Inhibition of HIV1 protease activity.
Series [6] deals with Human immunodeficiency virus 1. Put plainly: Antiviral activity against HIV1 3B infected human CCR5 cells assessed as decrease in viral syncytium formation. It counts as functional, organism-based. The settings on record: Human immunodeficiency virus 1, 3B.

Molecules are shown by their SMILES. Values after ≈ are worked out from the molar mass of the structure shown.

Sequence of Protease (Q9YQ12 whole entry): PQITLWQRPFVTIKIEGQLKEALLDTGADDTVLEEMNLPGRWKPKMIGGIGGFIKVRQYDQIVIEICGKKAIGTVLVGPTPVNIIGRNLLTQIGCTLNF

For orientation: IC50 means the concentration that inhibits the measured activity by half. Read a low IC50 as inhibition by little substance. In series [1], `CC1(C)[C@H](O)CC[C@]2(C)C3=CC[C@@]4(C)[C@@H]5C[C@](C)(COC(=O)c6ccccc6)CC[C@]5(C)CC[C@]4(C)C3=CC[C@@H]12` showed a half-maximal inhibitory concentration (IC50) of 4.04 µM. This lies in the single-digit micromolar range.

The term EC50 denotes the midpoint of the concentration-response curve. As usually defined, the CC50 is the concentration that lowers cell viability or growth by half. On to `CO[C@H]1CC[C@]2(C)[C@H](CC[C@@]3(C)CC4=CC[C@@H]5C(C)(C)[C@H](O)CC[C@@]5(C)[C@@H]4CC[C@@H]32)C1(C)C`, for which the half-maximal effective concentration (EC50) in series [2] is over 100 µg/mL. The CC50 in series [3] is over 100 µg/mL.

In the case of `CO[C@H]1CC[C@]2(C)[C@H](CC[C@@]3(C)CC4=CC[C@@H]5C(C)(C)[C@H](OC(=O)CCC(=O)OCc6cc(=O)c(OC(=O)CCC(=O)O[C@@H]7CC[C@@]8(C)[C@@H]9CC[C@H]%10[C@@](C)(CC[C@@H]%11C(C)(C)[C@@H](OC)CC[C@]%11%10C)CC9=CC[C@@H]8C7(C)C)co6)CC[C@@]5(C)[C@@H]4CC[C@@H]32)C1(C)C`, in series [2], the EC50 is 5.94 µg/mL (≈ 4.87 µM). Further, the half-maximal cytotoxic concentration (CC50) in series [3] is over 100 µg/mL. Further, in series [4], the selectivity ratio is over 5000.

`COc1cc(/C=C/C(=O)O[C@H]2CC[C@]34C[C@]35CC[C@]3(C)[C@@H]([C@H](C)CCC=C(C)C)CC[C@@]3(C)[C@@H]5CC[C@H]4C2(C)C)ccc1O` [GAMMA ORYZANOL] showed an IC50 in series [1] of 3.65 µM.

For `CC1(C)[C@@H](O)CC[C@]2(C)[C@H]3C(=O)C=C4[C@@H]5C[C@@](C)(C(=O)O)CC[C@]5(C)CC[C@@]4(C)[C@]3(C)CC[C@@H]12` [ENOXOLONE], the selectivity ratio in series [5] stood at 9.6.

On Protease, `C[C@H]1[C@H](C)CC[C@]2(C(=O)O)CC[C@]3(C)C(=CC[C@@H]4[C@@]5(C)CC[C@H](O)C(C)(C)[C@@H]5CC[C@]43C)[C@H]12` [URSOLIC ACID GLUTARYL HEMI ESTER] yielded an IC50 of 4 µM.

Consider `CO[C@@H]1CC[C@]2(C)[C@H](CC[C@@]3(C)CC4=CC[C@@H]5C(C)(C)[C@H](OC(=O)CCC(=O)Oc6cc(-c7oc8cc(O)cc(O)c8c(=O)c7O)ccc6O)CC[C@@]5(C)[C@@H]4CC[C@@H]32)C1(C)C`, for which the concentration giving a half-maximal response (EC50) in series [2] stood at 26.6 µg/mL (≈ 31.6 µM). The CC50 in series [3] was over 100 µg/mL. Also, the selectivity ratio in series [4] turned out to be 4.8.

`C[C@H]1[C@H](C)CC[C@]2(C(=O)O)CC[C@]3(C)C(=CC[C@@H]4[C@@]5(C)CC[C@H](O)C(C)(C)[C@@H]5CC[C@]43C)[C@H]12` [URSOLIC ACID] displayed a concentration for half-maximal inhibition (IC50) at Protease of 8 µM.

Turning to `CO[C@H]1CC[C@]2(C)[C@H](CC[C@@]3(C)CC4=CC[C@@H]5C(C)(C)[C@H](OC(=O)CCC(=O)Oc6cc(-c7oc8cc(O)cc(O)c8c(=O)c7O)ccc6O)CC[C@@]5(C)[C@@H]4CC[C@@H]32)C1(C)C`, in series [2], the EC50 was 23.2 µg/mL (≈ 27.6 µM). In addition, the CC50 in series [3] was over 100 µg/mL. The selectivity ratio in series [4] was over 5000.

Consider `C[C@H]1[C@H](C)CC[C@]2(C(=O)O)CC[C@]3(C)C(=CC[C@@H]4[C@@]5(C)CC[C@H](O)C(C)(C)[C@@H]5CC[C@]43C)[C@H]12` [URSOLIC ACID HYDROGEN MALONATE], for which 6 µM corresponded to half-maximal inhibition against Protease (IC50). In other words, the single-digit micromolar range.

Regarding `CO[C@@H]1CC[C@]2(C)[C@H](CC[C@@]3(C)CC4=CC[C@@H]5C(C)(C)[C@H](OC(=O)CCC(=O)Oc6coc(CO)cc6=O)CC[C@@]5(C)[C@@H]4CC[C@@H]32)C1(C)C`, in series [2], the concentration giving a half-maximal response (EC50) stood at 4.13 µg/mL (≈ 6.07 µM). Moreover, in series [3], the CC50 turned out to be 22.2 µg/mL (≈ 32.6 µM). Further, the selectivity ratio in series [4] worked out at 5.4.

`CC1(C)CC[C@]2(C(=O)NCCCCCC(=O)O)CC[C@]3(C)C(=CC[C@@H]4[C@@]5(C)CC[C@H](OC(=O)CCCCC(=O)O)C(C)(C)[C@@H]5CC[C@]43C)[C@@H]2C1` had a concentration for half-maximal inhibition (IC50) on Protease of 1.7 µM.

For the molecule `CO[C@@H]1CC[C@]2(C)[C@H](CC[C@@]3(C)CC4=CC[C@@H]5C(C)(C)[C@H](OC(=O)CCC(=O)Oc6c(O)cc7oc(-c8ccccc8)cc(=O)c7c6O)CC[C@@]5(C)[C@@H]4CC[C@@H]32)C1(C)C`, in series [2], the EC50 amounted to 21.4 µg/mL (≈ 26.5 µM). In series [3], the half-maximal cytotoxic concentration (CC50) is over 100 µg/mL. In addition, the selectivity ratio in series [4] is 4.9.

With `CC1(C)CC[C@]2(C(=O)NCCCCCC(=O)O)CC[C@]3(C)C(=CC[C@@H]4[C@@]5(C)CC[C@H](O)C(C)(C)[C@@H]5CC[C@]43C)[C@@H]2C1`, 1.7 µM corresponded to half-maximal inhibition on Protease (IC50).

The molecule `C=C(C)[C@@H]1CC[C@]2(C)CC[C@]3(C)[C@H](CC[C@@H]4[C@@]5(C)CCC(=O)C(C)(C)[C@@H]5CC[C@]43C)[C@@H]12` [LUPENONE] had an IC50 in series [1] of 4.94 µM. This counts as single-digit micromolar.

`CC1(C)CC[C@]2(C(=O)O)CC[C@]3(C)C(=CC[C@@H]4[C@@]5(C)CC[C@H](O)C(C)(C)[C@@H]5CC[C@]43C)[C@@H]2C1` [OLEANOLIC_ACID] came in with a half-maximal inhibitory concentration (IC50) against Protease of 8 µM. That is a single-digit micromolar value.

Molecule `C=C(CC[C@@H](C)[C@H]1CC[C@@]2(C)[C@@H]3CC[C@H]4C(C)(C)[C@@H](OC(=O)/C=C/c5ccc(O)c(OC)c5)CC[C@@]45C[C@@]35CC[C@]12C)C(C)C` gave an IC50 in series [1] of 3.08 µM.

Take `CO[C@@H]1CC[C@]2(C)[C@H](CC[C@@]3(C)CC4=CC[C@@H]5C(C)(C)[C@H](OC(=O)CCC(=O)OCc6cc(=O)c(OC(=O)CCC(=O)O[C@@H]7CC[C@@]8(C)[C@@H]9CC[C@H]%10[C@@](C)(CC[C@@H]%11C(C)(C)[C@H](OC)CC[C@]%11%10C)CC9=CC[C@@H]8C7(C)C)co6)CC[C@@]5(C)[C@@H]4CC[C@@H]32)C1(C)C`: the EC50 in series [2] came out at 0.12 µg/mL (≈ 0.0984 µM). Also, the CC50 in series [3] was determined as 4.2 µg/mL (≈ 3.44 µM). Also, in series [4], the selectivity ratio was determined as 35.

`C=C(C)[C@@H]1CC[C@]2(COC(C)=O)CC[C@]3(C)[C@H](CC[C@@H]4[C@@]5(C)CC[C@H](OC(C)=O)C(C)(C)[C@@H]5CC[C@]43C)[C@@H]12` [BETULIN DIACETATE] showed a half-maximal inhibitory concentration (IC50) in series [1] of 2.66 µM. This lies in the single-digit micromolar range.

With `CO[C@@H]1CC[C@]2(C)[C@H](CC[C@@]3(C)CC4=CC[C@@H]5C(C)(C)[C@H](O)CC[C@@]5(C)[C@@H]4CC[C@@H]32)C1(C)C`, the EC50 in series [2] was over 100 µg/mL. Also, in series [3], the cytotoxic concentration (CC50) is over 100 µg/mL.

With `CO[C@H]1CC[C@]2(C)[C@H](CC[C@@]3(C)CC4=CC[C@@H]5C(C)(C)[C@H](OC(=O)CCC(=O)Oc6c(O)cc7oc(-c8ccccc8)cc(=O)c7c6O)CC[C@@]5(C)[C@@H]4CC[C@@H]32)C1(C)C`, the EC50 in series [2] worked out at 55.4 µg/mL (≈ 68.4 µM). Also, the half-maximal cytotoxic concentration (CC50) in series [3] is over 100 µg/mL. The selectivity ratio in series [4] came out at 2.3.

Consider `CO[C@H]1CC[C@]2(C)[C@H](CC[C@@]3(C)CC4=CC[C@@H]5C(C)(C)[C@H](OC(=O)CCC(=O)Oc6coc(CO)cc6=O)CC[C@@]5(C)[C@@H]4CC[C@@H]32)C1(C)C`, for which the concentration giving a half-maximal response (EC50) in series [2] was 6.75 µg/mL (≈ 9.91 µM). The CC50 in series [3] was over 100 µg/mL. In addition, the selectivity ratio in series [4] is 86.8.

Regarding `CC1(C)CC[C@]2(C(=O)O)CC[C@]3(C)C(=CC[C@@H]4[C@@]5(C)CC[C@H](O)C(C)(C)[C@@H]5CC[C@]43C)[C@@H]2C1` [OLEANOLIC ACID GLUTARYL HEMI ESTER], the IC50 against Protease amounted to 4 µM.

On to `Cc1cn([C@H]2C[C@H](N=[N+]=[N-])[C@@H](CO)O2)c(=O)[nH]c1=O` [ZIDOVUDINE], for which the EC50 in series [2] was found to be 0.02 µg/mL (≈ 0.0748 µM). Moreover, the cytotoxic concentration (CC50) in series [3] was over 100 µg/mL. For the same molecule, the selectivity ratio in series [4] was over 5000.

`C=C(C)[C@@H]1CC[C@]2(C(=O)O)CC[C@]3(C)[C@H](CC[C@@H]4[C@@]5(C)CC[C@H](O)C(C)(C)[C@@H]5CC[C@]43C)[C@@H]12` [BETULINIC ACID GLUTARYL HEMI ESTER] had a 50% inhibitory concentration (IC50) on Protease of 4 µM.

For `CC1=C[C@@H]([C@H](O)[C@H](C)[C@@H]2C[C@@H](O)[C@@]3(O)[C@@H]4CC[C@@H]5C(C)(C)O[C@@H]6CC(=O)O[C@@]56C[C@]4(O)CC[C@@]23C)OC1=O` [MICRANDILACTONE C], the concentration for a half-maximal effect (EC50) in series [6] is 7710 µg/mL (≈ 14400 µM). Further, the CC50 in series [3] is over 200 µg/mL.

(Values after ChEMBL document CHEMBL1782018, “Novel 3alpha-methoxyserrat-14-en-21beta-ol (PJ-1) and 3beta-methoxyserrat-14-en-21beta-ol (PJ-2)-curcumin, kojic acid, quercetin, and baicalein conjugates as HIV agents” (Bioorg Med Chem, 2009).)
